SENP7 block = SENP7 protease inhibitors, primary screen, biochemical, luminescence, uHTS; Sentrin-specific protease 7 (Homo sapiens), Q9BQF6; recombinant SENP7, Z-RLRGG-aminoluciferin luminescence, 40 min; inhibition, % at 5 µM; 330,000 compounds, 1.5% hits;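 active = inhibition above about 50% at the single test dose, limit read from the data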
Target sequence (Q9BQF6 706-1050 limits assumed): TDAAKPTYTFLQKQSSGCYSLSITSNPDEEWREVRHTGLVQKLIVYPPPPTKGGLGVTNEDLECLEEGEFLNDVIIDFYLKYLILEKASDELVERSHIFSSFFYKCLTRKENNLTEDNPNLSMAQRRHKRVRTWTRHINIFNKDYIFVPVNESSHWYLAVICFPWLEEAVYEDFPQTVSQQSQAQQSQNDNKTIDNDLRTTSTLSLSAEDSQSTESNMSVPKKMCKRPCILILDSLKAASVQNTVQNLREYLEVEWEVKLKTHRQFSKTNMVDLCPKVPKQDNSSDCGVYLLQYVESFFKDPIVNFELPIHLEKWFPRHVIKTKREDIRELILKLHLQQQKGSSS
Platelet DG rel = inhibitors of platelet dense granule secretion, primary screen, cell-based, MLPCN, human platelets; human platelet-rich plasma, SFLLRN dense granule ATP release, luminescence; inhibition, %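 (compounds screened at 7.5 µM in platelet-rich plasma)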; 300,000 compounds, 0.22% hits;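 active = mean replicate score, as percent of positive control, at or above 50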
SENP8 block-1 = human SENP8 protease inhibitors, primary screen, biochemical, fluorescence, Nedd8 protein substrate, uHTS. inhibition, % at 20 µM. AID 602440, 2012. recombinant SENP8. 360,000 compounds, 0.64% hits. Sentrin-specific protease 8 (Homo sapiens), Q96LD8; in the data active = inhibition mostly above about 40%, no sharp cut-off; inactive = mostly below about 27%
Target sequence (Q96LD8 whole entry, looked up): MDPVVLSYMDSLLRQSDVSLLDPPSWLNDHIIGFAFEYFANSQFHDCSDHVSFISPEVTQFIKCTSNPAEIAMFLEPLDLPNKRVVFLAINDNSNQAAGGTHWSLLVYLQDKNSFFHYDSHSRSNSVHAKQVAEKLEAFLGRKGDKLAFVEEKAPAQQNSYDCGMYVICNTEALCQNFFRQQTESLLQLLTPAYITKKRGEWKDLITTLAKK
SENP6 block = SENP6 protease inhibitors, primary screen, biochemical, luminescence, uHTS | Sentrin-specific protease 6 (Homo sapiens), Q9GZR1 | Recombinant SENP6 catalytic domain, aminoluciferin luminescence | inhibition, % at 10 µM | 330,000 compounds, 1.8% hits | AID 2599, 2010;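 active = inhibition above about 50% at the single tested dose, limit read from the data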
SENP8 block-2 = SENP8 protease inhibitors, primary screen, biochemical, luminescence; purified SENP8, Z-RLRGG-aminoluciferin cleavage; Sentrin-specific protease 8 (Homo sapiens), Q96LD8; AID 2540, 2010; inhibition, % at 10 µM; 330,000 compounds, 1.2% hits; in the data active = inhibition above about 50%
SENP1 FRET inh = human SENP1 catalytic domain inhibitors, primary screen, biochemical, FRET, uHTS; recombinant SENP1 catalytic domain, CyPet-SUMO1-YPet FRET cleavage; AID 624204, 2012; inhibition, % at 10 µM; 360,000 compounds, 0.21% hits;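 active = inhibition at least 30% at 10 µM, raw YFP signal under a set limit, fluorescence ratio 0.5 to 1.5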
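System: Recombinant human SENP1 catalytic domain, His6-tagged | Incubation: Enzyme reaction for 50 min at room temperature, dark | Medium: Tris pH 8 with BME, BSA, NP40 and catalase | Also added: 25 nM SUMO1 FRET substrate | Compound: 10 µM single point, 0.5% DMSO | Measured by: FRET fluorescence in CFP and YFP emission channels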
SENP1 inh conf = human SENP1 catalytic domain inhibitors, confirmation, biochemical, FRET endpoint, single concentration; shares compounds with SENP1 FRET inh; inhibition, % at 10 µM; 520 compounds, 34% hits; recombinant SENP1, CyPet-SUMO1-YPet FRET cleavage; in the data active = inhibition mostly above about 35%, no sharp cut-off; inactive = mostly below about 32%
SENP1 kin conf = human SENP1 catalytic domain inhibitors, confirmation, biochemical, kinetic FRET, single concentration; AID 651690, 2012; shares compounds with SENP1 FRET inh; inhibition, % at 10 µM; recombinant SENP1, CyPet-SUMO1-YPet FRET kinetic cleavage; 520 compounds, 26% hits; in the data active = inhibition mostly above about 32%, no sharp cut-off; inactive = mostly below about 29%
Hits are given with their value; - = inactive; . = not tested or not shown. Compounds with a hit are over-represented: about 2.6% of the library has one in this group of screens.

SMILES | SENP7 block | Platelet DG rel | SENP8 block-1 | SENP6 block | SENP8 block-2 | SENP1 FRET inh | SENP1 inh conf | SENP1 kin conf
COc1cc(S(=O)(=O)N2CCOCC2)ccc1NC(=O)COC(=O)c1ccc(Cl)nc1 | - | . | - | - | - | - | . | .
O=C(NCCc1ccc(F)cc1)Nc1ccccc1Cl | - | . | - | - | - | - | . | .
CCN1C(=O)c2cccc3c(NC(=O)c4cccc(N5C(=O)CCC5=O)c4)ccc1c23 | - | - | - | - | - | 58 | 44 | -
O=c1[nH]c2cc3ccccc3cc2nc1-c1nnnn1C1CCCC1 | . | . | - | . | . | 70 | 125 | 78
COc1ccc(C(=O)/C=C/Nc2ccc(NC(C)=O)cc2)cc1OC | - | - | - | - | - | - | . | .
CCOc1cc(Br)cc(/C=C2\SC(=Nc3ccccc3)NC2=O)c1O | - | - | - | - | - | 35 | 69 | 45
O=C(NNC(=O)c1cc2ccccc2o1)c1ccc(F)cc1 | - | . | - | - | - | - | . | .
COc1ccc(-c2nc3ncccn3c2Nc2ccccc2)cc1 | - | - | - | - | - | 37 | - | -
Nc1cc2cccnc2cc1Cl | . | . | - | . | . | 42 | - | -
O=c1[nH]c2cc3ccccc3cc2nc1-c1nnnn1Cc1ccccc1 | . | . | - | . | . | 41 | 80 | 50
Cc1ccc2c(=O)n3c(nc2c1)C(C)NC(=O)c1cccnc1-3 (stereo not given) | . | . | - | . | . | - | . | .
N#Cc1c(C(F)(F)F)cc(-c2ccc(Cl)c(Cl)c2)nc1SCCN1CCOCC1 | - | - | - | - | - | 37.7 | - | -
O=C(NCC1CCCO1)c1sc(=S)n2c1[nH]c(=O)c1ccc(C(=O)N3CCCCC3)cc12 (stereo not given) | - | - | - | - | - | 31 | 42 | -
C=CCOCCN1C(=O)C2C(c3ccccc3)C=CC(c3ccccc3)C2C1=O (stereo not given) | - | - | - | - | - | 66 | 76 | 61
O=C(Oc1ccccc1)c1ccccc1 | . | . | - | . | . | - | . | .
CN1C[C@@H]2[C@@H]3C(=O)N(C)C(=O)[C@@H]3[C@](C)(C1=O)N2C(=O)c1ccc(Cl)cc1 | . | . | - | . | . | - | . | .
Cc1cnc(C(=O)Nc2ccccc2-c2ccc(C)o2)cn1 | - | - | - | - | - | 40 | - | -
O=C(COc1cc2oc(=O)c3c(c2cc1Cl)CCC3)Nc1ccccn1 | - | - | - | - | - | - | . | .
CC1CCCCC12NC(=O)N(CC(=O)NCCc1ccc(S(N)(=O)=O)cc1)C2=O (stereo not given) | - | . | - | - | - | - | . | .
Cc1noc(C)c1C(=O)N1CCC1(C)C(=O)NS(=O)(=O)c1cccc(OC(F)F)c1 (stereo not given) | . | . | - | . | . | - | . | .
Cc1cc(Oc2ccc(=O)n(C)n2)nc(SCC(N)=O)n1 | - | - | - | - | - | 38 | - | -
Cc1nn(C)cc1S(=O)(=O)N1CCN(c2ccccc2)CC1 | - | - | - | - | - | - | . | .
Cc1ccc2cc3c(N)c(C(=O)N4CCOCC4)sc3nc2c1 | - | - | - | - | - | 47 | 40 | -
Cc1ccc(NC(=O)CN2C(=O)S/C(=C/c3ccc(O)c([N+](=O)[O-])c3)C2=O)cc1C | - | . | - | - | - | - | . | .
O=C(C[n+]1cccc2ccccc21)c1ccc(Br)cc1 | - | - | - | - | - | 57.2 | - | -
SMILES | SENP7 block | Platelet DG rel | SENP8 block-1 | SENP6 block | SENP8 block-2 | SENP1 FRET inh | SENP1 inh conf | SENP1 kin conf
CC(C)(C)NC(=O)NC(=O)CN1c2cccc3cccc(c23)S1(=O)=O | - | - | - | - | - | - | . | .
CCCCCn1c(N)c(C#N)c2nc3ccccc3nc21 | - | - | - | - | - | - | . | .
Cc1oc(C(C)(C)C)cc1C(=O)Nc1cccc(C(=O)O)c1 | - | - | - | - | - | - | . | .
Cc1nc2ccc(NS(=O)(=O)c3ccc(Br)cc3)cc2s1 | - | . | - | - | - | 40.5 | - | -
Cc1nc2ccc(NS(=O)(=O)c3ccccc3F)cc2s1 | - | . | - | - | - | 54.8 | - | 38.2
Cc1cc2c(C)nc(N/N=C/c3ccc([N+](=O)[O-])cc3)nc2o1 | . | - | - | . | . | 36 | - | -
CCOc1ccc(C(=O)COC(=O)CC)cc1 | - | - | - | - | - | - | . | .
CN(C)C(=O)CSc1ccc(S(=O)(=O)N2CCCC2)cn1 | - | . | - | - | - | 39.2 | 43.9 | 42.2
CCC1(CC)C(=O)NC(=O)NC1=S | . | . | - | . | . | - | . | .
c1ccc(-c2nc3ccccc3o2)nc1 | - | - | - | - | - | - | . | .
COc1c(C)cccc1C(=O)NCc1ccc2c(c1)OCO2 | - | - | - | - | - | - | . | .
O=C(COC(=O)c1cnccn1)Nc1cc(S(=O)(=O)N2CCOCC2)ccc1Cl | - | . | - | - | - | - | . | .
CNc1ccc(/C=C(\C#N)c2ccccn2)cc1[N+](=O)[O-] | - | - | - | - | - | 46 | - | -
C=CCOC(=O)C1=C[C@H](c2ccc(Br)cc2)C[C@H](OCc2ccc(CO)cc2)O1 | - | - | - | - | - | - | . | .

Screens (PubChem)
